Our source for the viability, differential viability (reversal) and inhibition values is PubChem BioAssay.

A short description of experiment [1]: reduced viability of SK-BR-3 breast cancer cells – cell-based, 24 h, human, pilot screen (AID 572;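 active = viability at or below 10% of carrier control in both of two separate runs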;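 note: compound exposure lasted between 18 and 24 h rather than exactly 24 h; 100% = carrier-treated control wells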). Conditions: SK-BR-3 viability, CellTiter-Glo luminescence, at 10 µM, stronger effect = lower value.
Experiment [2] is described as follows: HUVEC growth inhibition – cell-based, human, primary screen (AID 575;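 active = viability at or below 30% in both replicate assays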;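 note: 100% = median of untreated cell wells with 0.1% DMSO on each plate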). The following applies: HUVEC proliferation, CellTiter-Glo luminescence, 72 h; at 10 µM; stronger effect = lower value. In short, it runs like this: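 material = primary HUVEC, no more than 12 passages | input = 1250 cells per well | controls = vehicle and MePR control wells | measured by = CTG luminescence | times = 72 h compound incubation | format = collagen-coated 384-well format | read-out = % viability vs DMSO wells | doses = single 10 µM dose, 0.1% DMSO, from 5x medium stock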

The nature of experiment [3]: H69AR cell proliferation blockers – human, duplicate replicates, primary screen (AID 580).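 Note: 100% = mean luminescence of untreated wells and 0% = no signal.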 The following applies: H69AR lung tumor cells viability, ATP luminescence, 72 h; at 10 µM; stronger effect = lower value.
Experiment [4] in a line: MRP1 drug-resistance reversers in H69AR cells – cell-based, doxorubicin co-treatment, pilot screen (AID 601;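 active = viability loss from added drug above about 55%, and viability with drug at most 40%, in both replicates, limit read from the data, passing the limit was not always enough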). Conditions: CellTiter-Glo, 72 h, at 10 µM; for differential viability (reversal): stronger effect = higher value.
The nature of experiment [5]: yeast transport mutant growth inhibition pilot in 384-well plates, post-Golgi transport modulator project (AID 636; in the data active = inhibition above about 31%). Conditions: absorbance 615 nm, about 18 h, stronger effect = higher value.
Experiment [6] is described as follows: growth suppression of yeast trafficking mutant, preliminary HTS, modulators of trafficking downstream of Golgi apparatus project, 1536-format plate, OD 615 nm (AID 637; in the data active = inhibition above about 30%). The following applies: yeast transport mutant growth, absorbance 615 nm, 18 h; stronger effect = higher value.
Setting [7] is: H69AR cells + 2 uM doxorubicin, measured here: viability with 2 uM doxorubicin, stronger effect = lower value.
Where [8] appears, read: H69AR cells, compound alone cytotoxicity.

What is called viability is a read-out of living cells in per cent, often relative to untreated cells. As usually defined, the inhibition is the relative decrease from the control value, in per cent.

Activity calls are given as the source filed them.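 Rule for the calls, unless noted: active = viability at or under a set limit in both replicates, limit being median viability minus 3 SD (cut at about 48% in these data, passing the limit was not always enough); inconclusive = at or under the limit in just one replicate; inactive = at or above the limit in both replicates.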

In the case of `CCn1c(Cc2ccccc2)nnc1SCC(=O)Nc1cc(C)on1`, the viability is 109% (inactive) in experiment [1]; 114% (inactive) in experiment [2]; 98.7% (inactive) in experiment [3]; 91% in experiment [4] (setting [7]); 98.7% in experiment [4] (setting [8]). In addition, the differential viability (reversal) in experiment [4] (H69AR cells + 2 uM doxorubicin) is 7.78% (inactive). Further, the inhibition in experiment [5] is -5.06% (inactive); in experiment [6], -2.95% (inactive).
Take `Cc1cc(NS(=O)(=O)c2ccc(NC(=O)Nc3ccc4c(c3)OCO4)cc2)no1`: the viability is 80% (inactive) in experiment [1]; 101% (inactive) in experiment [2]; 92.6% (inactive) in experiment [3]; 93.2% in experiment [4] (setting [7]); 92.6% in experiment [4] (setting [8]). In addition, the differential viability (reversal) in experiment [4] (H69AR cells + 2 uM doxorubicin) is -0.555% (inactive). In addition, the inhibition in experiment [5] is -6.49% (inactive); in experiment [6], 0.55% (inactive).
For the compound `CC1CN(C(=O)CSc2ncnc3sccc23)CC(C)O1` (centres undefined), the viability is 80% (inactive) in experiment [1]; 103% (inactive) in experiment [2]; 99.6% (inactive) in experiment [3]; 102% in experiment [4] (setting [7]); 99.6% in experiment [4] (setting [8]). In experiment [4] (H69AR cells + 2 uM doxorubicin), the differential viability (reversal) is -2.15% (inactive). Besides, the inhibition was -5.75% (inactive) in experiment [5] and 0% (inactive) in experiment [6].
Regarding `CCC(C)(C)n1nnnc1C(c1cc2cc(C)ccc2[nH]c1=O)N1CCCC1` (centres undefined), the viability in experiment [1] is 94% (inactive); in experiment [2] it was 98.7% (inactive); in experiment [3] it was 98.6% (inactive); in experiment [4] (setting [7]), 89%; in experiment [4] (setting [8]), 98.6%. For the same compound, the differential viability (reversal) in experiment [4] (H69AR cells + 2 uM doxorubicin) was 9.6% (inactive). The inhibition is -4.55% (inactive) in experiment [5] and 4.26% (inactive) in experiment [6].
With `CC1(C)CC(=O)c2sc(NS(C)(=O)=O)nc2C1`, the viability in experiment [1] is 119% (inactive); in experiment [2], 101% (inactive); in experiment [3] it was 96% (inactive); in experiment [4] (setting [7]) it was 83.2%; in experiment [4] (setting [8]), 96%. For the same compound, the differential viability (reversal) in experiment [4] (H69AR cells + 2 uM doxorubicin) is 12.7% (inactive). Moreover, the inhibition in experiment [5] was -6.16% (inactive); in experiment [6], 1.94% (inactive).
Turning to `Nc1ccc(S(=O)(=O)c2cccc(N)c2)cc1`, the viability in experiment [1] was 62% (inactive); in experiment [2], 100% (inactive); in experiment [3], 96.2% (inactive); in experiment [4] (setting [7]) it was 84.4%; in experiment [4] (setting [8]), 96.2%. For the same compound, the differential viability (reversal) in experiment [4] (H69AR cells + 2 uM doxorubicin) is 11.8% (inactive). For the same compound, the inhibition is -9.18% (inactive) in experiment [5] and 1.64% (inactive) in experiment [6].
Consider `CCOc1ccc2nc(SCC(=O)Nc3ncccn3)[nH]c2c1`, for which the viability in experiment [1] was 92% (inactive); in experiment [2], 97.4% (inactive); in experiment [3], 105% (inactive); in experiment [4] (setting [7]), 86.6%; in experiment [4] (setting [8]), 105%. The differential viability (reversal) in experiment [4] (H69AR cells + 2 uM doxorubicin) was 18.1% (inactive). Further, the inhibition in experiment [5] was -1.62% (inactive); in experiment [6] it was 3.45% (inactive).
On to `CCOc1ccc(N2CC(C(=O)NCCc3ccc(OC)c(OC)c3)CC2=O)cc1` (centres undefined), for which the viability in experiment [1] was 108% (inactive); in experiment [2] it was 97.6% (inactive); in experiment [3], 94.5% (inactive); in experiment [4] (setting [7]) it was 91.4%; in experiment [4] (setting [8]) it was 94.5%. For the same compound, the differential viability (reversal) in experiment [4] (H69AR cells + 2 uM doxorubicin) is 3.03% (inactive). The inhibition was -11% (inactive) in experiment [5] and 2.26% (inactive) in experiment [6].
As for `O=C(O)CSc1ncn[nH]1`, the viability is 87% (inactive) in experiment [1]; 102% (inactive) in experiment [2]; 109% (inactive) in experiment [3]; 108% in experiment [4] (setting [7]); 109% in experiment [4] (setting [8]). Moreover, the differential viability (reversal) in experiment [4] (H69AR cells + 2 uM doxorubicin) was 0.37% (inactive). For the same compound, the inhibition in experiment [5] is -6.58% (inactive); in experiment [6], 6.73% (inactive).
`c1ccc2c(c1)CCCC2C1=NCCN1` (centres undefined): the viability in experiment [1] was 100% (inactive); in experiment [2], 84.6% (inactive); in experiment [3], 95.3% (inactive); in experiment [4] (setting [7]), 88.6%; in experiment [4] (setting [8]), 95.3%. Besides, in experiment [4] (H69AR cells + 2 uM doxorubicin), the differential viability (reversal) is 6.75% (inactive). Also, the values for the inhibition in experiment [5] and in experiment [6] were -2.6% (inactive) and 1% (inactive), respectively.
With `O=c1c2cc3ccccc3n2cnn1Cc1ccccc1F`, the viability is 100% (inactive) in experiment [1]; 57.9% (inactive) in experiment [2]; 11.3% (active) in experiment [3]; 47.4% in experiment [4] (setting [7]); 11.3% in experiment [4] (setting [8]). For the same compound, in experiment [4] (H69AR cells + 2 uM doxorubicin), the differential viability (reversal) was -36.1% (inactive). For the same compound, the figures for the inhibition in experiment [5] and in experiment [6] were -1.95% (inactive) and 2.3% (inactive), respectively.
As for `CCOC(=O)c1cc(CC)sc1NC(=O)COC`, the viability is 104% (inactive) in experiment [1]; 89.4% (inactive) in experiment [2]; 88.8% (inactive) in experiment [3]; 86.2% in experiment [4] (setting [7]); 88.8% in experiment [4] (setting [8]). Besides, in experiment [4] (H69AR cells + 2 uM doxorubicin), the differential viability (reversal) was 2.66% (inactive). Also, the inhibition in experiment [5] is -7.07% (inactive); in experiment [6], 0.18% (inactive).
With `Cc1ccc(-c2nn[nH]n2)cc1`, the viability was 109% (inactive) in experiment [1]; 112% (inactive) in experiment [2]; 107% (inactive) in experiment [3]; 111% in experiment [4] (setting [7]); 107% in experiment [4] (setting [8]). Moreover, the differential viability (reversal) in experiment [4] (H69AR cells + 2 uM doxorubicin) is -4.72% (inactive). Besides, the inhibition in experiment [5] was -4.79% (inactive); in experiment [6], 2.18% (inactive).
`N#CCC(=O)Nc1ncn(Cc2ccccc2Cl)n1`: the viability in experiment [1] was 95% (inactive); in experiment [2], 105% (inactive); in experiment [3] it was 95.2% (inactive); in experiment [4] (setting [7]), 106%; in experiment [4] (setting [8]) it was 95.2%. For the same compound, the differential viability (reversal) in experiment [4] (H69AR cells + 2 uM doxorubicin) is -10.4% (inactive). The inhibition is -4.52% (inactive) in experiment [5] and 3.82% (inactive) in experiment [6].
Take `Cn1c(=O)cc(SCC(=O)NCc2cccnc2)c2ccccc21`: the viability in experiment [1] is 92% (inactive); in experiment [2] it was 109% (inactive); in experiment [3] it was 92.7% (inactive); in experiment [4] (setting [7]) it was 83.9%; in experiment [4] (setting [8]), 92.7%. Besides, the differential viability (reversal) in experiment [4] (H69AR cells + 2 uM doxorubicin) is 8.73% (inactive). For the same compound, the inhibition in experiment [5] is -6.8% (inactive); in experiment [6], -1.82% (inactive).
For the compound `Cc1ccc(S(=O)(=O)N2CCN(c3nc(C(C)C)c4c(c3C#N)CC(C)(C)OC4)CC2)cc1`, the viability is 65% (inactive) in experiment [1]; 111% (inactive) in experiment [2]; 79.6% (inactive) in experiment [3]; 70% in experiment [4] (setting [7]); 79.6% in experiment [4] (setting [8]). Besides, in experiment [4] (H69AR cells + 2 uM doxorubicin), the differential viability (reversal) was 9.54% (inactive). The inhibition in experiment [5] was -1.22% (inactive); in experiment [6], -3.09% (inactive).
For `CCN(CC)CCN1C(=O)C(=O)/C(=C(/O)c2ccc(OC(C)C)cc2)C1c1ccncc1` (centres undefined), the viability in experiment [1] is 133% (inactive); in experiment [2], 112% (inactive); in experiment [3] it was 91.1% (inactive); in experiment [4] (setting [7]), 84.5%; in experiment [4] (setting [8]), 91.1%. Besides, the differential viability (reversal) in experiment [4] (H69AR cells + 2 uM doxorubicin) was 6.59% (inactive). The results for the inhibition in experiment [5] and in experiment [6] were -6.76% (inactive) and 3.09% (inactive), respectively.
For `Cc1cccc(-n2ncc3c(NCc4cccs4)ncnc32)c1`, the viability in experiment [1] is 64% (inactive); in experiment [2], 61.8% (inactive); in experiment [3], 66.1% (inactive); in experiment [4] (setting [7]) it was 88.9%; in experiment [4] (setting [8]), 66.1%. The differential viability (reversal) in experiment [4] (H69AR cells + 2 uM doxorubicin) was -22.8% (inactive). Also, the results for the inhibition in experiment [5] and in experiment [6] were 26.2% (inactive) and 0.36% (inactive), respectively.
